Article PMC12279052 (RSC Advances, 2025)

How the values were obtained:
[1] = Conductivity in low concentration region; format: physicochemical; settings: in water
Procedure, shortened: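 Conductivity of aqueous test compound solutions was measured at each temperature in double-distilled deionized water (0.8 − 1.0 × 10−4 S m−1 at 298.15 K). The digital meter and electrode were calibrated with standard KCl, and the thermostat held ±0.02 K; relative standard uncertainty was ±3%.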

[2] = test system: Escherichia coli ATCC25922; assay: Antibacterial activity, broth dilution MIC; format: cell-based; settings: E. coli, n = 3
[3] = test system: human lung cancer cell line A549; assay: Cell toxicity assay, MTT; format: cell-based; settings: A549, MTT, 24 h, n = 3
[4] = Density measurement, apparent molar volume at infinite dilution in water; format: physicochemical; settings: aqueous solution
Procedure, shortened: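 Solution density was measured with a vibrating-tube densitometer calibrated with dry air and double-distilled water, with Peltier temperature control at ±0.01 K and density uncertainty 2.0 × 10−4 g cm−3. Apparent molar volumes were computed versus molality. Infinite-dilution values came from the Redlich–Mayer equation with empirical parameters Sv and Bv.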

[5] = Aggregation in water by electrical conductivity; format: physicochemical; settings: for cmc: conductivity, water; for ionization degree α: micelle (cmc); for ΔG^0m / ΔH^0m / ΔS^0m / −TΔS^0m: micellization (cmc)
Procedure, shortened: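 Conductivity of aqueous test compound solutions was measured with a digital conductivity meter and electrode, calibrated against standard KCl, with a thermostat holding ±0.02 K and ±3% relative uncertainty. cmc and cac were taken from the break points, found by fitting the Aguiar equation. α came from the ratio of post- to pre-transition slopes (A2/A1), and micellization thermodynamic functions from the mass action model.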

[6] = Steady-state fluorescence with pyrene probe; format: physicochemical; settings: 298.15 K
Procedure, shortened: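 Pyrene (1 μM) served as probe at 298.15 K. Excitation was 335 nm, emission 355–650 nm, slits 2.5 nm, 700 V, 240 nm min−1, in a 1 cm quartz cuvette. cmc came from a Boltzmann fit of I1/I3 (373/384 nm). For Nagg, test compound at 2.5 cmc was quenched with cetylpyridinium chloride at 0.2–1.0 × 10−4 mol dm−3, and Nagg was derived from linear ln(I0/I) versus [Q].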

[7] = Octanol–water partition coefficient, shake-flask method; format: physicochemical
Procedure, shortened: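 Shake-flask partitioning was run at 25 and 37 °C in water, SGF (pH 1.2), SIF (pH 6.8) or SBF (pH 7.4). Fluids were prepared per USP without enzyme and pre-saturated with n-octanol (24 h shaking, 24 h separation). Test compound in buffer-saturated octanol (5 mL) was shaken 24 h with 5 mL octanol-saturated buffer, then centrifuged 10 min. The octanol phase was read by UV at 200 nm, and log Ko/w = log Co/(C−Co).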

[8] = test system: Cutibacterium acnes ATCC6919; assay: Antibacterial activity, broth dilution MIC; format: cell-based; settings: C. acnes, n = 3
[9] = Thermal stability by TG/DTG; format: physicochemical; settings: first decomposition process, 10 K min^−1, argon
Procedure, shortened: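 Simultaneous thermal analysis ran from 30–500 °C at 10 K min−1 on 3–5 mg sample in an Al2O3 crucible, with α-Al2O3 as reference. Argon served as protective gas at 20 mL min−1 and as purge gas at 60 mL min−1.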

[10] = test system: Staphylococcus aureus ATCC29213; assay: Antibacterial activity, broth dilution MIC; format: cell-based; settings: S. aureus, n = 3
[11] = test system: Candida albicans ATCC10231; assay: Antimicrobial activity, broth dilution MIC; format: cell-based; settings: C. albicans, n = 3
[12] = test system: human hepatocellular carcinoma cell line HepG2; assay: Cell toxicity assay, MTT; format: cell-based; settings: HepG2, MTT, 24 h, n = 3

## CCCCCCC(=O)O.O=C1CCC[C@@H]2[C@H]3CCCN4CCC[C@@H](CN12)[C@@H]34 [[Mat][C7]]
[1]; 298.15 K
  Association constant KA: 6.11 ± 0.61 dm^3 mol^−1
  Limiting molar conductivity Λ0: 47.78 ± 0.03 S cm^2 mol^−1
[1]; 303.15 K
  Association constant KA: 3.91 ± 0.48 dm^3 mol^−1
  Limiting molar conductivity Λ0: 52.96 ± 0.03 S cm^2 mol^−1
[1]; 308.15 K
  Association constant KA: 1.53 ± 0.37 dm^3 mol^−1
  Limiting molar conductivity Λ0: 59.37 ± 0.03 S cm^2 mol^−1
[2]
  MIC: 33.0 mM
[3]
  IC50: 14 mM
[4]; 293.15 K
  Apparent molar volume at infinite dilution V^0 2,φ: 321.56 ± 0.09 cm^3 mol^−1
[4]; 298.15 K
  Apparent molar volume at infinite dilution V^0 2,φ: 323.31 ± 0.11 cm^3 mol^−1
[4]; 303.15 K
  Apparent molar volume at infinite dilution V^0 2,φ: 324.72 ± 0.10 cm^3 mol^−1
[4]; 308.15 K
  Apparent molar volume at infinite dilution V^0 2,φ: 326.82 ± 0.20 cm^3 mol^−1
[5]; 293.15 K
  cmc: 0.00511 mol/kg
  ionization degree α: 0.8986
  ΔG^0m: -5.961 kcal/mol
  ΔH^0m: -0.956 kcal/mol
  ΔS^0m: 71.43 J mol^−1 K^−1
  −TΔS^0m: -5.005 kcal/mol
[5]; 298.15 K
  cmc: 0.00524 mol/kg
  ionization degree α: 0.8976
  ΔG^0m: -6.054 kcal/mol
  ΔH^0m: -0.92 kcal/mol
  ΔS^0m: 72.03 J mol^−1 K^−1
  −TΔS^0m: -5.134 kcal/mol
[5]; 303.15 K
  cmc: 0.00536 mol/kg
  ionization degree α: 0.8989
  ΔG^0m: -6.133 kcal/mol
  ΔH^0m: -0.88 kcal/mol
  ΔS^0m: 72.51 J mol^−1 K^−1
  −TΔS^0m: -5.253 kcal/mol
[5]; 308.15 K
  cmc: 0.00549 mol/kg
  ionization degree α: 0.8927
  ΔG^0m: -6.252 kcal/mol
  ΔH^0m: -0.839 kcal/mol
  ΔS^0m: 73.51 J mol^−1 K^−1
  −TΔS^0m: -5.413 kcal/mol
[5]; 313.15 K
  cmc: 0.00558 mol/kg
  ionization degree α: 0.8987
  ΔG^0m: -6.31 kcal/mol
  ΔH^0m: -0.786 kcal/mol
  ΔS^0m: 73.80 J mol^−1 K^−1
  −TΔS^0m: -5.523 kcal/mol
[6]; Fluorescence (pyrene I1/I3), water
  cmc: 0.00554 mol/kg
[6]; ST = 2.5 cmc, fluorescence quenching with CPC
  N agg (aggregation number): 25
[7]; pH = 1.2 (SGF), 25 °C
  Log K o/w: −0.36
[7]; pH = 1.2 (SGF), 37 °C
  Log K o/w: 0.07
[7]; pH = 6.8 (SIF), 25 °C
  Log K o/w: 0.01
[7]; pH = 6.8 (SIF), 37 °C
  Log K o/w: 0.25
[7]; pH = 7.0 (ultrapure water), 25 °C
  Log K o/w: 0.42
[7]; pH = 7.0 (ultrapure water), 37 °C
  Log K o/w: 0.69
[7]; pH = 7.4 (SBF), 25 °C
  Log K o/w: 0.83
[7]; pH = 7.4 (SBF), 37 °C
  Log K o/w: 1.01
[8]
  MIC: 66.0 mM
[9]
  T onset (onset decomposition temperature): 185.5 °C
[10]
  MIC: 132.1 mM
[11]
  MIC: 66.0 mM
[12]
  IC50: 4.47 mM
